Activity calls are given as the source filed them. The calls are words filed in the database; no cut-off is given here.
Experiments:
[1] = test system: T47D; experiment: Inhibition of 1,10-phenanthroline-induced VEGF protein secretion in human T47D cells at 10 uM after 16 hrs by ELISA; format: functional, cell-based
How it was run: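 T47D cells stimulated with 1,10-phenanthroline, compound at 10 μM; secreted VEGF in conditioned media by ELISA, normalized to cell-lysate protein.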

[2] = Inhibition of 1,10-phenanthroline-induced HIF1 activation in T47D cells by TK-luciferase assay; format: cell-based; details: Homo sapiens
How it was run: (§1)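 HIF-1 reporter (pHRE-TK-Luc) assays in transfected PC-3 or T47D cells; HIF-1 induced by hypoxia or by the hypoxia mimetic 1,10-phenanthroline (10 μM); compounds at half-log concentrations; luciferase activity measured; IC50 from experiments in triplicate.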

[3] = molecular target: Hypoxia inducible factors; HIF-1-alpha, HIF-2-alpha (Homo sapiens, UniProt Q16665+Q99814); experiment: Inhibition of HIF1 activation in human T47D cells by TK-luciferase assay; format: cell-based; how it was run: as §1
[4] = Inhibition of 1,10-phenanthroline-induced HIF1 activation in PC3 cells by TK-luciferase assay; format: cell-based; details: Homo sapiens, PC-3; how it was run: as §1
[5] = test system: T47D; experiment: Inhibition of hypoxia induced VEGF protein secretion in human T47D cells at 10 uM after 16 hrs by ELISA; format: functional; set-up: scale not given: the % may be the effect or the level left
How it was run: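 Exponentially growing T47D cells exposed to hypoxia (1% O2) with compound (10 μM) for 16 hr; secreted VEGF protein in conditioned media by ELISA, normalized to protein in cell lysates (micro BCA).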

[6] = Inhibition of HIF1 activation in PC3 cells by TK-luciferase assay; format: cell-based; details: Homo sapiens, PC-3; how it was run: as §1
[7] = DPPH radical scavenging activity relative to Trolox; format: functional; set-up: concentration or dose not given beside the values
How it was run: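 Compounds were made up as DMSO stocks and diluted in isopropanol to a final 10 μM. Each was mixed with DPPH in isopropanol at 10 μM or 30 μM DPPH, and absorbance was read at 515 nm. Scavenging was calculated as [1 − OD515(compound)/OD515(control)] × 100, then expressed as a percentage of Trolox activity. One experiment was run in triplicate.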

[8] = Inhibition of luciferase at 30 uM
How it was run: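 Purified recombinant firefly luciferase (QuantiLum, 46.8 μg mL−1) mixed with compound in passive lysis buffer containing BSA (1 mg mL−1); equal volume of luciferase substrate added, light output read; percentage inhibition relative to DMSO control; concentration-response curves up to 30 μM.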

IC50 [2] | IC50 [3] | IC50 [4] | IC50 [6] | inhibition [8] | Structure (SMILES) | Activity [1] | Activity [5] | Activity [7]
3000 nM | 3 µM | > 10 µM | > 10 µM |  | CCCc1cc(=O)c2c(O)cc3cc(O)cc(OC)c3c2o1 [COMAPARVIN] | inactive | 27% | 
1900 nM | 2.7 µM | 3.7 µM | 3.2 µM | 48% | CCCc1cc(=O)c2c(OC)c3c(OC)cc(O)cc3cc2o1 [NEOCOMANTHERIN] | inactive |  | 40%

— ChEMBL document CHEMBL1141286, “Benzochromenones from the marine crinoid Comantheria rotula inhibit hypoxia-inducible factor-1 (HIF-1) in cell-based reporter assays and differentially suppress the growth of certain tumor cell lines” (J Nat Prod, 2007)
